Results from ChEMBL document CHEMBL1165965, “Synthesis and structure-activity relationships of 1,2,3,4-tetrahydropyrido[2,3-b]pyrazines as potent and selective inhibitors of the anaplastic lymphoma kinase” (Bioorg Med Chem, 2010).

What was measured:
[1] = molecular target: Mast/stem cell growth factor receptor Kit (Homo sapiens) (UniProt P10721); test: Inhibition of KIT at 1 uM
Method in brief: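 Single-concentration screen on the Ambit KINOMEscan platform, run against a panel of 250–400 kinases. Per-kinase inhibition was also summarized as S(90), the fraction of kinases inhibited by more than 90%.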

[2] = molecular target: Phosphatidylinositol 4,5-bisphosphate 3-kinase catalytic subunit gamma isoform (Homo sapiens) (UniProt P48736); test: Inhibition of PIK3CG at 1 uM
Phosphatidylinositol 4,5-bisphosphate 3-kinase catalytic subunit gamma isoform (Homo sapiens), sequence (P48736 whole entry, looked up, canonical isoform): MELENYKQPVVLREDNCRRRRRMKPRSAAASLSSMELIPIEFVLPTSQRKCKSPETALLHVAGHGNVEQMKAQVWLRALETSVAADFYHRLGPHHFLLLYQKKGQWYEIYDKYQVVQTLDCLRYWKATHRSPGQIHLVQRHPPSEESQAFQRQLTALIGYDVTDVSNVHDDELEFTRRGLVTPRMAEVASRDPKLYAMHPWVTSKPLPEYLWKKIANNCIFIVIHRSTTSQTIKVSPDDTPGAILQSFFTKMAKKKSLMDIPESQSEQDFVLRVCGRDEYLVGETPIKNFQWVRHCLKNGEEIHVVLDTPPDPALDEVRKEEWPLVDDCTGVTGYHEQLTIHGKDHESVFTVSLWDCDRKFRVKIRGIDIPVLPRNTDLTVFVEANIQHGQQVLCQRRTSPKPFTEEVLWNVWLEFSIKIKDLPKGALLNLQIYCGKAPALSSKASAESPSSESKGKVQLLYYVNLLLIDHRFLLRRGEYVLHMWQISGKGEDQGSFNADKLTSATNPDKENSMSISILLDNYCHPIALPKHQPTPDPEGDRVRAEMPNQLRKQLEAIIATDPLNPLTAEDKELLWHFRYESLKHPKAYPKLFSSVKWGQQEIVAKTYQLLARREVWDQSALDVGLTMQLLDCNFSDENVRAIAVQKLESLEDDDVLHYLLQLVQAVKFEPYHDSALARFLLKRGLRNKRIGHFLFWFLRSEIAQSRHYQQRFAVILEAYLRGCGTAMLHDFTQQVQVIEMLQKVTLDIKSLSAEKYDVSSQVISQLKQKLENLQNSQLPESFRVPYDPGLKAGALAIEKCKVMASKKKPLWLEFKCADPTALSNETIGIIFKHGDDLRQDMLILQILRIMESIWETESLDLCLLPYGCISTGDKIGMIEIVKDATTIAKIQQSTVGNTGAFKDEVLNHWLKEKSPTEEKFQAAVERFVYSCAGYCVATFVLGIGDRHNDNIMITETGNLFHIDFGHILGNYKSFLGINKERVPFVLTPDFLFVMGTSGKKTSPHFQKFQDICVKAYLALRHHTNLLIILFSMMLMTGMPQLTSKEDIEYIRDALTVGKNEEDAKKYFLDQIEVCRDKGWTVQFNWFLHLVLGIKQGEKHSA

[3] = molecular target: Mitogen-activated protein kinase kinase kinase 9 (Homo sapiens) (UniProt P80192); test: Inhibition of MLK1 at 1 uM
Mitogen-activated protein kinase kinase kinase 9 (Homo sapiens), sequence (P80192 whole entry, looked up): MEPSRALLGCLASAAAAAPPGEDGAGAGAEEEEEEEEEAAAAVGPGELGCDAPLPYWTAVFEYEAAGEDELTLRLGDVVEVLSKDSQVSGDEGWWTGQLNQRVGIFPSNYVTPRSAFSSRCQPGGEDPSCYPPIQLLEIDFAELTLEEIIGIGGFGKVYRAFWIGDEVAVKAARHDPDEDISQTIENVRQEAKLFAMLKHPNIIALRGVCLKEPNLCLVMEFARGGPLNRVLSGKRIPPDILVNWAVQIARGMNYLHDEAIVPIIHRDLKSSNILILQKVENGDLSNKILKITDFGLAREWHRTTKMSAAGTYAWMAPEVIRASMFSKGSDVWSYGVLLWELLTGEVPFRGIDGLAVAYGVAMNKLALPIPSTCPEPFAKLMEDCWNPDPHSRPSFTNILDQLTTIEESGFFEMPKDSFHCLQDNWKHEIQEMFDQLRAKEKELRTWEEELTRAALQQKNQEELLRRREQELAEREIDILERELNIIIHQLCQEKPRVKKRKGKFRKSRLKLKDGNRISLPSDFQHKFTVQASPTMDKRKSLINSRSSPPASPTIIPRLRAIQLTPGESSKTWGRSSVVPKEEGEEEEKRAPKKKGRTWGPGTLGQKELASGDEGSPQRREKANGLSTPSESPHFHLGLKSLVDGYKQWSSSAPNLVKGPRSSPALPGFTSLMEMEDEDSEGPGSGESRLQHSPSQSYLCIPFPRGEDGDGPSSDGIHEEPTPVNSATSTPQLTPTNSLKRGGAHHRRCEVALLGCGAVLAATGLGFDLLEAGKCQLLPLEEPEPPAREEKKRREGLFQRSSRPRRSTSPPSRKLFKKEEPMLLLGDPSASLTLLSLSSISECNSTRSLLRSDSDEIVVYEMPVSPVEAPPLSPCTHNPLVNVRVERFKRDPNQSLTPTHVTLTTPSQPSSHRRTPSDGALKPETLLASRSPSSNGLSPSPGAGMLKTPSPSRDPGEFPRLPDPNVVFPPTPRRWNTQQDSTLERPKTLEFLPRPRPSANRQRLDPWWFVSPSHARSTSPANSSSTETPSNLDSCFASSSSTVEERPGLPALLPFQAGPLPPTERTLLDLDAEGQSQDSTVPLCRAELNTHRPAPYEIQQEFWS

[4] = molecular target: T1, cAMP-dependent protein kinase catalytic subunit PRKX (Homo sapiens) (UniProt P51817); test: Inhibition of PRKX at 1 uM
T1 sequence (whole entry): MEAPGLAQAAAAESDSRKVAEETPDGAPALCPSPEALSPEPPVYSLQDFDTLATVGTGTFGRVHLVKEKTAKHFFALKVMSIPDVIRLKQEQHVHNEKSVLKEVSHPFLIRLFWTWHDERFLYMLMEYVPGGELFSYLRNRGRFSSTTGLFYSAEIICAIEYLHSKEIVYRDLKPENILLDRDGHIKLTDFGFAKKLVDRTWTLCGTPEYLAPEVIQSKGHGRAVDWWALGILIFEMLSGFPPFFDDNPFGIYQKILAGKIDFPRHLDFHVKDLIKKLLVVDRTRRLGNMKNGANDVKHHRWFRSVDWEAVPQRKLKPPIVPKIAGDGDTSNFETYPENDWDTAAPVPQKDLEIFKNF

[5] = molecular target: T2, Non-receptor tyrosine-protein kinase TNK1 (Homo sapiens) (UniProt Q13470); test: Inhibition of TNK1 at 1 uM
T2 sequence (whole entry): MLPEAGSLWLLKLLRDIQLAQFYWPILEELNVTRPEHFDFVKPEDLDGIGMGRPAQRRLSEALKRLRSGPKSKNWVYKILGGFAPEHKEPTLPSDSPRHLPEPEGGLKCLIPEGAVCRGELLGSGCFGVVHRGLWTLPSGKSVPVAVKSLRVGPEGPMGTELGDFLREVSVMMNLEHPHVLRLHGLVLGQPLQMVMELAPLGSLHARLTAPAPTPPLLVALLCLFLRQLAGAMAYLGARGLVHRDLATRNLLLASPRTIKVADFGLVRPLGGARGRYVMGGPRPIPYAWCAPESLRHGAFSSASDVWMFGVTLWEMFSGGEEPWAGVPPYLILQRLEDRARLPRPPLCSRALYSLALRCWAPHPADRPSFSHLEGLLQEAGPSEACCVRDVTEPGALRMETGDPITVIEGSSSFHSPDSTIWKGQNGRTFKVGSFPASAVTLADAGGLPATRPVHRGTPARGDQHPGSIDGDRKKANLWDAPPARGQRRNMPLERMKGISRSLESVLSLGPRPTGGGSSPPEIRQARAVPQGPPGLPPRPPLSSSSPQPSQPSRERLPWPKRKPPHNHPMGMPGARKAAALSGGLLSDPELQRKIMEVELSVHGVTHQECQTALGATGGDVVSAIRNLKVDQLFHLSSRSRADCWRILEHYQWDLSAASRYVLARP

[6] = molecular target: T3, Myosin-IIIb (Homo sapiens) (UniProt Q8WXR4); test: Inhibition of MYO3B at 1 uM
T3 sequence (whole entry): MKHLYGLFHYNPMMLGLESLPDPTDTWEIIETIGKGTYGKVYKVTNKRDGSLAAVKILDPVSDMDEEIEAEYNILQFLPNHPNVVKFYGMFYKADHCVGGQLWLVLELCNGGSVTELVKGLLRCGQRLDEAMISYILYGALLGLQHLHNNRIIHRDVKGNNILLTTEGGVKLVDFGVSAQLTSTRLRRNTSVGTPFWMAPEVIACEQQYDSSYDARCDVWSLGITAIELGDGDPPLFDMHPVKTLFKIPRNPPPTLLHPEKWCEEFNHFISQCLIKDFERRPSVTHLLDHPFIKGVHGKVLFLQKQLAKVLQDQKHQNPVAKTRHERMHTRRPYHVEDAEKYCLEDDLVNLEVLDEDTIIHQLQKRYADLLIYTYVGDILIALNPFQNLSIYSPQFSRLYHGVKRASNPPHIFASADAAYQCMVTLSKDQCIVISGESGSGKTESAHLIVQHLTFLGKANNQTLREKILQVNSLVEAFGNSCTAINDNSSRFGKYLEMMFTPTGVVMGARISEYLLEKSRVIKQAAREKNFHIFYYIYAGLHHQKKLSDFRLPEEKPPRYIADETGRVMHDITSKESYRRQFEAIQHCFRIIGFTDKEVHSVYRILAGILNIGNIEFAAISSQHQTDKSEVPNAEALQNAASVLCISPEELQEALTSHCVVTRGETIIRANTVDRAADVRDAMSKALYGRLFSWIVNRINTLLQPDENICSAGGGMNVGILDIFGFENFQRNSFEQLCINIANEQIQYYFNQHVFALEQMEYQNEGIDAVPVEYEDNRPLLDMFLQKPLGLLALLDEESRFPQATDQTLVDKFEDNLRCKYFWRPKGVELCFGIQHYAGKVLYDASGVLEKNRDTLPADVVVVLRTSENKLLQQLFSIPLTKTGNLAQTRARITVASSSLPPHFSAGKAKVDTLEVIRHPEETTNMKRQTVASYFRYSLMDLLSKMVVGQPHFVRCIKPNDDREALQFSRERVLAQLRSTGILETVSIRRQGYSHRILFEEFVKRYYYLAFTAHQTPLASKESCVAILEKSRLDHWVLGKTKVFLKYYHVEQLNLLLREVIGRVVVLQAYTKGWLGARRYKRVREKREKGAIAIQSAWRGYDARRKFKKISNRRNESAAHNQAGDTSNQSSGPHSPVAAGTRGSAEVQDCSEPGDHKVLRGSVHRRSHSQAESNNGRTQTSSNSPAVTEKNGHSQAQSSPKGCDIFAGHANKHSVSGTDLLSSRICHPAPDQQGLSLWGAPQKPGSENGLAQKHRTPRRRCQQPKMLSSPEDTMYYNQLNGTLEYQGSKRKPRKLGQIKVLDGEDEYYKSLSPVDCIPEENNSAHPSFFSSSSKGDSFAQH

Mast/stem cell growth factor receptor Kit (Homo sapiens), sequence (P10721 whole entry): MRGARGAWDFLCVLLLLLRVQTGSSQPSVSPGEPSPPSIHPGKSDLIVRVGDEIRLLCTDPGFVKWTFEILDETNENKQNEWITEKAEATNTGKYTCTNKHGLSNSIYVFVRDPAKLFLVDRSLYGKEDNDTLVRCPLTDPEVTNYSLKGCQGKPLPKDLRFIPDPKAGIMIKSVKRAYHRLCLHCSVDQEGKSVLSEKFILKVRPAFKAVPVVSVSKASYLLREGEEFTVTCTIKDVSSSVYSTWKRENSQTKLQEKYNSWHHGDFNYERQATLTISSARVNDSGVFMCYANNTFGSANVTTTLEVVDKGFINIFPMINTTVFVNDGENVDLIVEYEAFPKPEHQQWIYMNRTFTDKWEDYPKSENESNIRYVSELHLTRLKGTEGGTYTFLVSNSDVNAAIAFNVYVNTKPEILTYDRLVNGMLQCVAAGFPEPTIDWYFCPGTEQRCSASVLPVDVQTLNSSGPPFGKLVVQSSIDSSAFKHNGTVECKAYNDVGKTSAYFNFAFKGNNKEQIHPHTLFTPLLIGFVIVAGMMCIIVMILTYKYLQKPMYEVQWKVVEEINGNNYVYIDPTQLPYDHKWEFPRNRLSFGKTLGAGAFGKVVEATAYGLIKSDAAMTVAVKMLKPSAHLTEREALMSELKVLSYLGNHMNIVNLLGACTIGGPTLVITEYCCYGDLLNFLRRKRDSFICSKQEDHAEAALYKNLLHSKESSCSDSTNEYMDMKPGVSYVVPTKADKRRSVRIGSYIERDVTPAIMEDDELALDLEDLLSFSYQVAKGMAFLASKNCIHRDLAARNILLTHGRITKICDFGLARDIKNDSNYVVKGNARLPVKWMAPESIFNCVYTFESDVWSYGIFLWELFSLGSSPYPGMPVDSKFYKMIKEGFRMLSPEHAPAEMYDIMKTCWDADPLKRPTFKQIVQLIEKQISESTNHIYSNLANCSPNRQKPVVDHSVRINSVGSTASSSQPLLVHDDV

Row | SMILES | inhibition [1] [%] | inhibition [2] [%] | inhibition [3] [%] | inhibition [4] [%] | inhibition [5] [%] | inhibition [6] [%]
1 | CN1CCN(c2ccc(-c3cnc4c(c3)N(Cc3cc(Cl)ccc3Cl)CCN4)cn2)CC1 | 87 | < 50 | < 50 | < 50 | < 50 | < 50
2 | CN1CCN(c2ccc(-c3cnc4c(c3)N(Cc3cc(Cl)ccc3C(F)(F)F)CCN4)cn2)CC1 | < 50 | < 50 | < 50 | < 50 | < 50 | < 50
3 | CN1CCN(c2ccc(-c3cnc4c(c3)N(Cc3c(F)ccc(F)c3Cl)CCN4)cn2)CC1 | 73 | < 50 | < 50 | < 50 | < 50 | < 50
4 | O=C(c1ccc(-c2cnc3c(c2)N(Cc2cc(Cl)ccc2C(F)(F)F)CCN3)cc1)N1CCC(N2CCCC2)CC1 | 89.5 |  |  | < 50 | 81.7 | 
5 | COC1CCN(C(=O)c2ccc(-c3cnc4c(c3)N(Cc3cc(Cl)ccc3C(F)(F)F)CCN4)cc2)CC1 | < 50 |  | < 50 | < 50 | < 50 | 
6 | FC(F)(F)c1ccc(Cl)cc1CN1CCNc2ncc(-c3ccnc(N4CCNCC4)c3)cc21 | 96 | < 50 | < 50 | < 50 | < 50 | < 50
7 | CN1CCN(c2ccc(-c3cnc4c(c3)N(Cc3cc(F)ccc3F)CCN4)cn2)CC1 | 56.5 | < 50 | < 50 | < 50 | 58.2 | < 50
8 | O=C(c1ccc(-c2cnc3c(c2)N(Cc2cc(Cl)ccc2C(F)(F)F)CCN3)cc1)N1CCCCC1 | < 50 |  | < 50 | < 50 | < 50 | 
9 | CC(=O)N1CCN(c2cc(-c3cnc4c(c3)N(Cc3cc(Cl)ccc3C(F)(F)F)CCN4)ccn2)CC1 | 75 | < 50 | < 50 | < 50 | < 50 | < 50
10 | O=C(O)c1ccc(-c2cnc3c(c2)N(Cc2cc(Cl)ccc2C(F)(F)F)CCN3)cc1 | < 50 |  | < 50 | < 50 | < 50 | 
